Data as given in ChEMBL document CHEMBL1152635, “Pyranonaphthoquinone derivatives of eleutherin, ventiloquinone L, thysanone and nanaomycin A possessing a diverse topoisomerase II inhibition and cytotoxicity spectrum” (2009).
In brackets after ≈: the same amount, converted by molar mass. Activity calls are given as the source filed them. No cut-off for these calls is given here.

Experiments:
Nucleic Acid = assay: Induction of DNA intercalation in pRYG DNA at 100 uM by agarose gel electrophoresis; assay type: nucleic-acid assay
[1] = target: DNA topoisomerase 2-alpha (Homo sapiens) (UniProt P11388); assay: Inhibition of human topoisomerase 2alpha-mediated kinetoplast DNA decatenation at 100 uM
Summary of the method: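 Incubation was 60 min at 37 °C, then SDS stop and proteinase K (55 °C, 30 min). Samples ran on 1% agarose containing ethidium bromide. Activity was scored as the ratio of nicked plus supercoiled minicircles to kDNA.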

[2] = target: T1, Type II restriction enzyme XhoI (Xanthomonas vasicola) (UniProt Q9KVZ7); assay: Inhibition of Xanthomonas vasicola XhoI assessed as pBSKS cleavage at 100 uM by endonuclease assay
T1 sequence (whole entry): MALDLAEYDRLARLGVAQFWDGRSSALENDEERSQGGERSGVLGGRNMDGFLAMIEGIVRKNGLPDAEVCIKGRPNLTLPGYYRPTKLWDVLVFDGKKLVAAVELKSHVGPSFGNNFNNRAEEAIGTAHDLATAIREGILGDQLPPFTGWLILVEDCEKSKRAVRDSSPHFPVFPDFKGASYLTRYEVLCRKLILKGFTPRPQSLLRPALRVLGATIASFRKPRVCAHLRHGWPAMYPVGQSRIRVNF
Summary of the method: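 Plasmid pBluescript with 1 unit XhoI in place of topoisomerase, using the relaxation protocol: 0.5 mM ATP, Tris-HCl/KCl/NaCl/EDTA/MgCl2/glycerol buffer pH 8.0, 1% DMSO, 37 °C for 60 min. The reaction was quenched with SDS/EDTA and treated with proteinase K. Products were resolved on 1% agarose in TBE.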

Saccharomyces cerevisiae = assay: Growth inhibition of Saccharomyces cerevisiae BY4741 after 24 hrs; assay type: functional; conditions: for MIC50: BY4741, 24 h
Summary of the method: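 BY4741 grown overnight at 30 °C in YPD and taken at log phase (~0.6 OD660/ml), then diluted into fresh YPD at 0.01 OD660/ml. Compounds were given in 1% DMSO at twofold steps from 1 to 128. Growth at 30 °C for 24 h was read as OD660 and normalised to a DMSO-only control. MIC50 (50% growth inhibition) was derived from relative growth versus log10 concentration.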

[3] = target: DNA topoisomerase 2-alpha (Homo sapiens) (UniProt P11388); assay: Inhibition of human topoisomerase 2alpha-mediated relaxation of double-stranded pRYG DNA at 100 uM by agarose gel electrophoresis
Summary of the method: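 Purified human topoisomerase IIα (3 units) was added last. Incubation was 37 °C for 60 min, quenched with 1% SDS/25 mM EDTA, then proteinase K. Products ran on 1% agarose in TBE without ethidium bromide and were stained afterward.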

DNA topoisomerase 2-alpha (Homo sapiens), sequence (P11388 whole entry): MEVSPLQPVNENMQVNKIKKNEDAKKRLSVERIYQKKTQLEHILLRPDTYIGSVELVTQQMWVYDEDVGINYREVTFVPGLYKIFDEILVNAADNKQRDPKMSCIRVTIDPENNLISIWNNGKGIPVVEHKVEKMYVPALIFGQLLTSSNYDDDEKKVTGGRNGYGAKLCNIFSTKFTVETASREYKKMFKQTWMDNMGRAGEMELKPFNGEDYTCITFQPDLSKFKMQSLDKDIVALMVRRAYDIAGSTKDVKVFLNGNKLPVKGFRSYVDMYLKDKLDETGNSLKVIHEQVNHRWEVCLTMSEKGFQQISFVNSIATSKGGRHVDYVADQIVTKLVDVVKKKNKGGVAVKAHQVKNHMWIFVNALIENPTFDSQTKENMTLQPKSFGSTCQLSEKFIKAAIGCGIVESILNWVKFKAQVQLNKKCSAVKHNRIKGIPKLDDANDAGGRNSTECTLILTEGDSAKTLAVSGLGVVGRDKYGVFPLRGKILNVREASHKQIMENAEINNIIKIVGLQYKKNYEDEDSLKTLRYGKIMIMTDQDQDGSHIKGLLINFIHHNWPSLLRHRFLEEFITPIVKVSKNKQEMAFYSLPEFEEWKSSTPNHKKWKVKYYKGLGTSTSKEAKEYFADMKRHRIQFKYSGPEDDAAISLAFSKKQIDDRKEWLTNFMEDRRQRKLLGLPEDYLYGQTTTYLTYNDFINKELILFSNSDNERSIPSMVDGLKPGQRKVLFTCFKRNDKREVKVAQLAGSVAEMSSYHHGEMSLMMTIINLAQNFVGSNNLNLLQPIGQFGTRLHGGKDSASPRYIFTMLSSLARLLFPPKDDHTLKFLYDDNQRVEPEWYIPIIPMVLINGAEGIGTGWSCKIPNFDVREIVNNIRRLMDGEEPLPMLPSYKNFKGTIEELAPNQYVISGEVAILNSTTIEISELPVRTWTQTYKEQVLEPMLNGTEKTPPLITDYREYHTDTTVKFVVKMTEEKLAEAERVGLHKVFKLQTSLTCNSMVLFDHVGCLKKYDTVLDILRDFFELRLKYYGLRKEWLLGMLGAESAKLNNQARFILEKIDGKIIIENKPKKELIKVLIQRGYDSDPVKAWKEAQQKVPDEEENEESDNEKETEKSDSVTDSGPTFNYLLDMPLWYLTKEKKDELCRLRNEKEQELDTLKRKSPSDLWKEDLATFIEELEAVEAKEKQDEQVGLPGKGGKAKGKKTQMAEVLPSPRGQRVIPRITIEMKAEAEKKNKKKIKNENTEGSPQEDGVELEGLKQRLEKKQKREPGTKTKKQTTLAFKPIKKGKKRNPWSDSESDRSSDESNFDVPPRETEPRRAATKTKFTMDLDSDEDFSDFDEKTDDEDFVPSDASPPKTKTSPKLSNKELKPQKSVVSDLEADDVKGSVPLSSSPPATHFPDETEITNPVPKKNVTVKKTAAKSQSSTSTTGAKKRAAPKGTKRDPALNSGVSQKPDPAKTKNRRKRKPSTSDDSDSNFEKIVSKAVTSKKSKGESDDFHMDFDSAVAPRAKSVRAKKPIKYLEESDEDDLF

Structure (SMILES): COc1cc(O)c2c(c1)C(=O)C1=C(C2=O)[C@@H](C)O[C@@H](C)C1
- Activity (Nucleic Acid): inactive
- inhibition [1]: Active
- inhibition [2]: inactive
- MIC50 (Saccharomyces cerevisiae): 5 µM (≈ 1.44 µg/mL)
- inhibition [3]: inactive

Structure (SMILES): C[C@H]1CC2=C(C(=O)c3c(O)cc(O)cc3C2=O)[C@H](O)O1
- Activity (Nucleic Acid): inactive
- inhibition [1]: Active
- inhibition [2]: inactive
- MIC (Saccharomyces cerevisiae): inactive
- inhibition [3]: inactive

Structure (SMILES): C[C@H]1O[C@@H](CC(=O)O)CC2=C1C(=O)c1ccccc1C2=O
- Activity (Nucleic Acid): inactive
- inhibition [1]: Active
- inhibition [2]: inactive
- MIC50 (Saccharomyces cerevisiae): 5 µM (≈ 1.43 µg/mL)

Structure (SMILES): C[C@H]1CC2=C(CO1)C(=O)c1c(O)cc(O)cc1C2=O
- Activity (Nucleic Acid): inactive
- inhibition [1]: Active
- inhibition [2]: inactive
- MIC (Saccharomyces cerevisiae): Active
- inhibition [3]: Active

Structure (SMILES): C[C@H]1CC2=C(C(=O)c3c(O)cccc3C2=O)[C@@H](C)O1
- Activity (Nucleic Acid): inactive
- inhibition [1]: Active
- inhibition [2]: inactive
- MIC (Saccharomyces cerevisiae): Active

Structure (SMILES): C[C@H]1CC2=C(C(=O)c3ccccc3C2=O)[C@H](O)O1
- Activity (Nucleic Acid): inactive
- inhibition [1]: Active
- inhibition [2]: inactive
- MIC (Saccharomyces cerevisiae): Active

Structure (SMILES): COc1cc(O)c2c(c1)C(=O)C1=C(CO[C@@H](C)C1)C2=O
- Activity (Nucleic Acid): inactive
- inhibition [1]: Active
- inhibition [2]: inactive
- inhibition [3]: Active

Structure (SMILES): COc1cc([C@@H]2c3cc4c(cc3[C@@H](O[C@@H]3O[C@@H]5CO[C@@H](C)O[C@H]5[C@H](O)[C@H]3O)[C@H]3COC(=O)[C@H]23)OCO4)cc(OC)c1O
- Activity (Nucleic Acid): inactive
- inhibition [2]: inactive
- inhibition [3]: Active

Structure (SMILES): COc1cc(OC)c2c(c1)C(=O)C1=C(CO[C@@H](C)C1)C2=O
- Activity (Nucleic Acid): inactive
- inhibition [1]: Active
- inhibition [2]: inactive
- inhibition [3]: Active

Structure (SMILES): COc1cccc2c1C(=O)C1=C(C[C@H](C)O[C@@H]1C)C2=O
- Activity (Nucleic Acid): inactive
- inhibition [1]: Active
- inhibition [2]: inactive
- MIC50 (Saccharomyces cerevisiae): 80 µM (≈ 21.8 µg/mL)
- inhibition [3]: inactive

Structure (SMILES): CC(C)Oc1cc(OC(C)C)c2c(c1)C(=O)C1=C(CO[C@@H](C)C1)C2=O
- Activity (Nucleic Acid): inactive
- inhibition [1]: Active
- inhibition [2]: inactive
- inhibition [3]: Active

Structure (SMILES): COc1cc(OC)c2c(c1)C(=O)C1=C(C2=O)[C@@H](C)O[C@@H](C)C1
- Activity (Nucleic Acid): inactive
- inhibition [1]: Active
- inhibition [2]: inactive

Structure (SMILES): C[C@@H]1CC2=C(C(=O)c3ccccc3C2=O)[C@H](C)O1
- Activity (Nucleic Acid): inactive
- inhibition [1]: Active
- inhibition [2]: inactive
- MIC (Saccharomyces cerevisiae): Active

Structure (SMILES): COc1ccc2c(c1)C(=O)C1=C(C[C@H](CC(=O)O)O[C@@H]1C)C2=O (racemic)
- Activity (Nucleic Acid): inactive
- inhibition [1]: Active
- inhibition [2]: inactive
- MIC (Saccharomyces cerevisiae): Active
- inhibition [3]: Active

Structure (SMILES): C[C@H]1CC2=C(C(=O)c3ccccc3C2=O)[C@@H](C)O1
- Activity (Nucleic Acid): inactive
- inhibition [1]: Active
- inhibition [2]: inactive
- MIC (Saccharomyces cerevisiae): Active

Structure (SMILES): Cc1c2ccncc2c(C)c2c1[nH]c1ccccc12
- Activity (Nucleic Acid): Active
- inhibition [2]: inactive
- inhibition [3]: Active
